{"data": "Measurements collected from several papers", "note": "Each line is one published result; the experiments were not run side by side."}
{"SMILES": "CC1CCC(C(C)C)C(OC2=C(Cl)C(=O)c3ccccc3C2=O)C1 (stereo not shown)", "organism": "Alternaria alternata", "test": "microbial growth, broth dilution", "endpoint": "MIC", "result": "12 µg/mL"}
{"SMILES": "O=C(Cn1ccnc1[N+](=O)[O-])NCc1ccccc1", "organism": "Trypanosoma cruzi", "test": "parasite growth", "test system": "LLC-MK2", "setting": "48 h, intracellular, amastigote", "endpoint": "IC50", "result": "0.71 µg/mL"}
{"SMILES": "CN1CCN(c2ncc(-c3ccc4nncc(Nc5ncccn5)c4c3)cn2)CC1", "organism": "Trypanosoma cruzi", "test": "parasite growth", "test system": "C2C12", "setting": "intracellular, amastigote", "endpoint": "EC50", "result": "> 10000 nM"}
{"SMILES": "CN[C@H](CC(C)C)C(=O)N[C@H]1C(=O)N[C@@H](CC(N)=O)C(=O)N[C@H]2C(=O)N[C@H]3C(=O)N[C@H](C(=O)N[C@H](C(=O)O)c4cc(O)cc(O)c4-c4cc3ccc4O)[C@H](O)c3ccc(c(Cl)c3)Oc3cc2cc(c3O[C@@H]2O[C@H](CO)[C@@H](O)[C@H](O)[C@H]2O[C@H]2C[C@](C)(N)[C@H](O)[C@H](C)O2)Oc2ccc(cc2Cl)[C@H]1O", "organism": "Staphylococcus haemolyticus", "test": "microbial growth", "setting": "clinical isolate", "endpoint": "MIC", "result": "0.78 µg/mL"}
{"SMILES": "COc1ccc(Nc2cnnc3cc(-c4ccc(N5CCN(C)CC5)cc4)ccc23)nc1", "organism": "Trypanosoma cruzi", "test": "parasite growth", "test system": "C2C12", "setting": "intracellular, amastigote", "endpoint": "EC50", "result": "2100 nM"}
{"SMILES": "OC(Cn1cncn1)(Cn1cncn1)c1ccc(F)cc1F", "organism": "Alternaria alternata", "test": "microbial growth, broth dilution", "endpoint": "MIC", "result": "10 µg/mL"}
{"SMILES": "CC[C@@H]1/C=C(\\C)C[C@H](C)C[C@H](OC)[C@H]2O[C@@](O)(C(=O)C(=O)N3CCCC[C@H]3C(=O)O[C@H](/C(C)=C/[C@@H]3CC[C@H](Cl)[C@H](OC)C3)[C@H](C)[C@@H](O)CC1=O)[C@H](C)C[C@@H]2OC", "organism": "Trypanosoma cruzi", "test": "parasite growth", "test system": "Vero, TULAHUEN", "setting": "72 h, intracellular, amastigote", "endpoint": "IC50", "result": "2130 nM"}
{"SMILES": "CC1(C)S[C@@H]2[C@H](NC(=O)[C@H](N)c3ccccc3)C(=O)N2[C@H]1C(=O)O", "organism": "Staphylococcus haemolyticus", "test": "microbial growth", "setting": "clinical isolate", "endpoint": "MIC", "result": "> 200 µg/mL"}
{"SMILES": "CN1CCN(c2ncc(-c3ccc4nncc(Nc5cnccn5)c4c3)cn2)CC1", "organism": "Trypanosoma cruzi", "test": "parasite growth", "test system": "C2C12", "setting": "intracellular, amastigote", "endpoint": "EC50", "result": "> 10000 nM"}
{"SMILES": "COC(=O)N[C@H](C(=O)N1CC2(CC2)C[C@H]1c1nc(-c2ccc3c(c2)C(F)(F)c2cc(-c4ccc5[nH]c([C@@H]6[C@H]7CC[C@H](C7)N6C(=O)[C@@H](NC(=O)OC)C(C)C)nc5c4)ccc2-3)c[nH]1)C(C)C", "organism": "Trypanosoma cruzi", "test": "parasite growth", "test system": "Vero, TULAHUEN", "setting": "72 h, intracellular, amastigote", "endpoint": "IC50", "result": "60 nM"}
